The structures appear in SMILES notation. Activity calls are given as the source filed them. No cut-off for these calls is given here. Peptide text beside a SMILES is read from it. * marks the point of attachment. Palmitoyl = CCCCCCCCCCCCCCCC(=O)*

In one experiment the test system is MCF7. Put plainly: Growth inhibition of breast cancer MCF7 cells after 48 hrs by MTT assay. Type of experiment: functional, cell-based. The conditions noted are these: Homo sapiens. The gist of the method:
(§1)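 Cells seeded at 200-400 per well in DMEM with 10% FBS and left to attach for 24 h. The next day, inhibitor in medium at 2× was added in an equal volume, and cells were incubated 48 h in a CO2 incubator. Reference plates were read at time of addition for T0 density. MTT staining was read as absorbance at 544 nm and compared with untreated control cells.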
On the technique in general: Tetrazolium assays rely on reduction of a dye to a coloured formazan, in cell work by metabolically active cells.

Another experiment deals with SK-MEL-2. Nature of the experiment: Growth inhibition of SK-Mel2 melanoma cells after 48 hrs by MTT assay. Format: functional, cell-based, Homo sapiens. The conditions noted are these: Homo sapiens, SK-MEL-2, 48 h. The gist of the method: as §1

As for `CCCCCCCCCCCCCCCC(=O)N[C@H](C(=O)N[C@@H](Cc1ccccc1)C(=O)N[C@H](C(=O)N[C@@H](C)C(=O)N[C@@H](CC(=O)O)C(=O)N[C@@H](Cc1c[nH]c2ccccc12)C(=O)N[C@@H](CCCNC(=N)N)C(=O)N[C@@H](CC(N)=O)C(=O)N[C@@H](CO)C(=O)N[C@@H](CC(N)=O)C(=O)N[C@@H](CCCNC(=N)N)C(=O)N[C@@H](Cc1ccc(O)cc1)C(=O)O)C(C)C)[C@@H](C)O` (Palmitoyl-TFVADWRNSNRY-OH), the outcome in the experiment with MCF7 was Active.

As usually defined, the IC50 is the concentration needed to halve the response being measured. A lower IC50 goes with inhibition by little substance. Consider `CCCCCCCCCCCCCCCC(=O)N[C@@H](CCCNC(=N)N)C(=O)NCC(=O)N[C@H](C(=O)N[C@@H](CCSC)C(=O)N[C@H](C(=O)N[C@@H](CC(C)C)C(=O)N[C@@H](Cc1ccccc1)C(=O)N[C@@H](CO)C(=O)N[C@H](C(=O)N[C@@H](CCCCN)C(=O)N[C@@H](CO)C(=O)N[C@@H](CC(N)=O)C(=O)N[C@@H](Cc1c[nH]cn1)C(=O)N1CCC[C@H]1C(=O)NCC(=O)N[C@@H](CC(C)C)C(=O)N[C@@H](CC(C)C)C(=O)N[C@@H](CO)C(=O)N[C@@H](CCC(=O)O)C(=O)N[C@@H](CCCCN)C(=O)N[C@@H](C)C(=O)N[C@@H](C)C(=O)N[C@@H](CO)C(=O)N[C@@H](CCCCN)C(=O)N[C@H](C(=O)N[C@@H](CC(N)=O)C(=O)N[C@@H](CCC(=O)O)C(=O)N[C@H](C(=O)N[C@@H](CCSC)C(=O)N[C@@H](CC(C)C)C(=O)O)[C@@H](C)O)[C@@H](C)CC)[C@@H](C)CC)[C@@H](C)O)C(C)C` (Palmitoyl-RGVMTLFSIKSNHPGLLSEKAASKINETML-OH), for which, in the experiment with MCF7, the outcome was Active. The same compound had an IC50 in the experiment on SK-MEL-2 of 640 nM.

Regarding `CCCCCCCCCCCCCCCC(=O)N[C@@H](CC(C)C)C(=O)N[C@H](C(=O)N[C@@H](Cc1ccc(O)cc1)C(=O)N[C@@H](C)C(=O)N[C@@H](Cc1c[nH]c2ccccc12)C(=O)N[C@@H](Cc1cnc[nH]1)C(=O)N[C@H](C(=O)N[C@@H](CO)C(=O)N[C@@H](Cc1ccccc1)C(=O)N[C@@H](CCCCN)C(=O)N[C@@H](C)C(=O)N[C@@H](CC(C)C)C(=O)NCC(=O)N[C@H](C(=O)N[C@H](C(=O)N[C@@H](Cc1ccc(O)cc1)C(=O)N[C@@H](CCC(N)=O)C(=O)N1CCC[C@H]1C(=O)N[C@@H](CC(C)C)C(=O)N[C@@H](CO)C(=O)NCC(=O)N[C@@H](CCCCN)C(=O)N[C@@H](Cc1ccc(O)cc1)C(=O)N[C@@H](CO)C(=O)N[C@@H](Cc1ccc(O)cc1)C(=O)O)[C@@H](C)O)[C@@H](C)O)[C@@H](C)O)[C@@H](C)O` (Palmitoyl-LTYAWHTSFKALGTTYQPLSGKYSY-OH), the outcome in the experiment on MCF7 was Active. Also, the 50% inhibitory concentration (IC50) with SK-MEL-2 stood at 450 nM.

Source of the values: ChEMBL document CHEMBL1148755, “Structural analogues of smoothened intracellular loops as potent inhibitors of Hedgehog pathway and cancer cell growth” (J Med Chem, 2007).
